Assay results taken from ChEMBL document CHEMBL3120122, “Highly potent HCV NS4B inhibitors with activity against multiple genotypes” (J Med Chem, 2014).
One block for each compound: values may come before it.

Experiments:
[1] = Displacement of tritium labeled (R)-6-cyclopropyl-4-methyl-N-(morpholin-3-ylmethyl)-8-(trifluoromethyl)quinoline-2-carboxamide from recombinant HCV genotype 1b C-terminal His6-tagged NS4B expressed in baculovirus infected insect SF9 cells after overnight incubation by scintillation proximity assay; set-up: species or system Hepatitis C virus subtype 1b
Hepatitis C virus [2] = test: Selectivity ratio of EC50 for HCV Con1 expressing NS4B H94N mutant to EC50 for HCV Con1 expressing wild type NS4B; assay type: functional, Hepacivirus hominis, isolate Con1
[3] = Selectivity ratio of EC50 for HCV JFH-1 expressing NS4B to EC50 for HCV Con1 expressing wild type NS4B; assay type: functional
Hepatitis C virus [4] = test: Antiviral activity against HCV H77 expressing wild type NS4B infected in human HuH7 cells assessed as inhibition of viral RNA replication after 3 days by dual-glo luciferase reporter gene assay; assay type: functional, organism-based, Hepacivirus hominis; conditions: genotype 1a H77, Huh-7, 72 h
Summary of the method: (§1)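 Measured in HCV replicon assays, not infection, using genotype 1a, 1b and 2a (JFH) replicons; the read-out is inhibition of replicon replication.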

[5] = Cytotoxicity against human HuH7 cells; assay type: cell-based, Huh-7
Hepatitis C virus [6] = test: Antiviral activity against HCV Con1 expressing NS4B H94N mutant infected in human HuH7 cells assessed as inhibition of viral RNA replication after 3 days by dual-glo luciferase reporter gene assay; assay type: functional, organism-based, Hepacivirus hominis; conditions: isolate Con1, Huh-7, 72 h
Summary of the method: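 Tested in the HCV genotype 1b replicon assay carrying the NS4B H94N substitution, alongside the matched 1a, 1b and 2a-JFH replicon screens.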

Hepatitis C virus [7] = test: Antiviral activity against HCV JFH-1 expressing NS4B infected in human HuH7 cells assessed as inhibition of viral RNA replication after 3 days by dual-glo luciferase reporter gene assay; assay type: functional, organism-based, Hepacivirus hominis; conditions: JFH-1, Huh-7, 72 h
Hepatitis C virus [8] = test: Antiviral activity against HCV Con1 expressing wild type NS4B infected in human HuH7 cells assessed as inhibition of viral RNA replication after 3 days by dual-glo luciferase reporter gene assay; assay type: functional, organism-based, Hepacivirus hominis; conditions: isolate Con1, Huh-7, 72 h; summary of the method: as §1
[9] = Lipophilicity, log D of the compound at pH 7.4 by chromatographic analysis; assay type: physicochemical; conditions: buffer
[10] = Intrinsic clearance in rat liver microsomes at 3 uM after 1 hr in presence of NADPH and UDP-glucuronic acid; assay type: ADME; conditions: read-out: CLH (converted)
[11] = Intrinsic clearance in human liver microsomes at 3 uM after 1 hr in presence of NADPH and UDP-glucuronic acid; assay type: ADME; conditions: read-out: CLH (converted)
[12] = Oral bioavailability in Sprague-Dawley rat; assay type: ADME, organism-based; conditions: in vivo
[13] = Half life in iv dosed Sprague-Dawley rat administered as 30 mins infusion; assay type: ADME, organism-based; conditions: in vivo
[14] = Volume of distribution at steady state in iv dosed Sprague-Dawley rat administered as 30 mins infusion; assay type: ADME, organism-based; conditions: in vivo, read-out: Vdss
[15] = Clearance in iv dosed Sprague-Dawley rat administered as 30 mins infusion; assay type: ADME, organism-based; conditions: in vivo
Hepatitis C virus [16] = test: Antiviral activity against HCV genotype 6a expressing NS4B infected in human HuH7 cells assessed as inhibition of viral RNA replication after 3 days by dual-glo luciferase reporter gene assay; assay type: functional, organism-based, Hepacivirus hominis; conditions: Huh-7, 72 h
Hepatitis C virus [17] = test: Antiviral activity against HCV ED43 expressing NS4B infected in human HuH7 cells assessed as inhibition of viral RNA replication after 3 days by dual-glo luciferase reporter gene assay; assay type: functional, organism-based, Hepacivirus hominis; conditions: ED43, Huh-7, 72 h
Hepatitis C virus [18] = test: Antiviral activity against HCV S52 expressing NS4B infected in human HuH7 cells assessed as inhibition of viral RNA replication after 3 days by dual-glo luciferase reporter gene assay; assay type: functional, organism-based, Hepacivirus hominis; conditions: S52, Huh-7, 72 h
Hepatitis C virus [19] = test: Antiviral activity against HCV genotype 2b expressing full length NS4B infected in human HuH7 cells assessed as inhibition of viral RNA replication after 3 days by dual-glo luciferase reporter gene assay; assay type: functional, organism-based, Hepacivirus hominis; conditions: Huh-7, 72 h
Hepatitis C virus [20] = test: Antiviral activity against HCV Con1 expressing NS4B H94S mutant infected in human HuH7 cells assessed as inhibition of viral RNA replication after 3 days by dual-glo luciferase reporter gene assay; assay type: functional, organism-based, Hepacivirus hominis; conditions: isolate Con1, Huh-7, 72 h

SMILES: Cc1cc(-c2nnc(NCC3OCCO3)o2)nc2c(C(C)(C)C)cc(OCC(F)(F)F)cc12
Kd [1]: 31 nM
Ratio EC50 (Hepatitis C virus [2]): 42
Ratio EC50 [3]: 2720
EC50 (Hepatitis C virus [4]): 0.9 nM
CC50 [5]: 20400 nM
EC50 (Hepatitis C virus [6]): 54 nM
EC50 (Hepatitis C virus [7]): 3580 nM
EC50 (Hepatitis C virus [8]): 1.3 nM
chromatographic logD [9]: 3.9

SMILES: Cc1cc(-c2nnc(N[C@@H]3CCC[C@H](O)C3)o2)nc2c(C(C)(C)C)cc(NCC(F)(F)F)cc12
CLint scaled at 3 µM [10]: 4 mL/min/kg
CLint scaled at 3 µM [11]: 3.67 mL/min/kg
bioavailability [12]: 88%
half-life [13]: 11 h
Vd [14]: 2.4 L/kg
clearance [15]: 10.8 mL/min/kg
Ratio EC50 [3]: 30
EC50 (Hepatitis C virus [16]): 3.1 nM
EC50 (Hepatitis C virus [17]): 0.9 nM
EC50 (Hepatitis C virus [18]): 3.7 nM
EC50 (Hepatitis C virus [19]): 0.6 nM
EC50 (Hepatitis C virus [20]): 0.34 nM
EC50 (Hepatitis C virus [4]): 0.08 nM
CC50 [5]: 6250 nM
EC50 (Hepatitis C virus [6]): 0.6 nM
EC50 (Hepatitis C virus [7]): 3 nM
EC50 (Hepatitis C virus [8]): 0.09 nM
chromatographic logD [9]: 3.6

SMILES: Cc1cc(-c2nnc(NC3CCCC3)o2)nc2c(C(C)(C)C)cc(OCC(F)(F)F)cc12
EC50 (Hepatitis C virus [6]): 35 nM
EC50 (Hepatitis C virus [7]): 3030 nM
EC50 (Hepatitis C virus [8]): 0.63 nM
chromatographic logD [9]: 4.9

SMILES: COc1cc(C(F)(F)F)c2nc(-c3nnc(NCC4OCCO4)o3)cc(C)c2c1
CC50 [5]: 50000 nM
EC50 (Hepatitis C virus [6]): 719 nM
EC50 (Hepatitis C virus [8]): 32 nM
chromatographic logD [9]: 3.4

EC50 (Hepatitis C virus [7]): 201 nM
SMILES: Cc1cc(-c2nnc(N[C@H]3CCC[C@@H](O)C3)o2)nc2c(C(C)(C)C)cc(NCC(F)(F)F)cc12

SMILES: Cc1cc(-c2nnc(N[C@H]3C[C@](O)(C(F)F)C3)o2)nc2c(C(C)(C)C)cc(OCC(F)(F)F)cc12
CC50 [5]: 6240 nM
EC50 (Hepatitis C virus [6]): 3.4 nM
EC50 (Hepatitis C virus [7]): 684 nM
EC50 (Hepatitis C virus [8]): 0.32 nM
chromatographic logD [9]: 4.1

CLint scaled at 3 µM [10]: 11.7 mL/min/kg
CLint scaled at 3 µM [11]: 7.67 mL/min/kg
half-life [13]: 2.3 h
Vd [14]: 1.8 L/kg
clearance [15]: 17.5 mL/min/kg
EC50 (Hepatitis C virus [7]): > 20000 nM
EC50 (Hepatitis C virus [8]): 5.9 nM
chromatographic logD [9]: 5.6
SMILES: Cc1cc(-c2nnc(Nc3ccccc3)o2)nc2c(C(F)(F)F)cc(-c3ccccc3)cc12
CC50 [5]: 86400 nM

SMILES: Cc1cc(-c2nnc(N[C@H]3C[C@H](O)C3)o2)nc2c(C(C)(C)C)cc(OCC(F)(F)F)cc12
CC50 [5]: 25900 nM
EC50 (Hepatitis C virus [6]): 714 nM
EC50 (Hepatitis C virus [7]): 5220 nM
EC50 (Hepatitis C virus [8]): 3.5 nM

SMILES: Cc1cc(-c2nnc(NCC3OCCO3)o2)nc2c(C(C)(C)C)cc(NCC(F)(F)F)cc12
CC50 [5]: 16000 nM
EC50 (Hepatitis C virus [6]): 4.3 nM
EC50 (Hepatitis C virus [7]): 1100 nM
EC50 (Hepatitis C virus [8]): 0.15 nM
chromatographic logD [9]: 3.6

SMILES: Cc1cc(-c2nnc(N[C@H]3C[C@@H](O)C3)o2)nc2c(C(C)(C)C)cc(OCC(F)(F)F)cc12
CC50 [5]: 10800 nM
EC50 (Hepatitis C virus [6]): 41 nM
EC50 (Hepatitis C virus [7]): 208 nM
EC50 (Hepatitis C virus [8]): 1.3 nM
chromatographic logD [9]: 3.4

SMILES: Cc1cc(-c2nnc(N[C@H]3C[C@](O)(C(F)F)C3)o2)nc2c(C(C)(C)C)cc(NCC(F)(F)F)cc12
CLint scaled at 3 µM [10]: 3.67 mL/min/kg
CLint scaled at 3 µM [11]: 3.33 mL/min/kg
bioavailability [12]: 25%
half-life [13]: 5.2 h
Vd [14]: 5 L/kg
clearance [15]: 14.5 mL/min/kg
Ratio EC50 [3]: 312
EC50 (Hepatitis C virus [17]): 0.76 nM
EC50 (Hepatitis C virus [18]): 2.3 nM
EC50 (Hepatitis C virus [19]): 0.16 nM
EC50 (Hepatitis C virus [20]): 4.4 nM
EC50 (Hepatitis C virus [4]): 0.05 nM
CC50 [5]: 5440 nM
EC50 (Hepatitis C virus [6]): 0.74 nM
EC50 (Hepatitis C virus [7]): 25 nM
EC50 (Hepatitis C virus [8]): 0.08 nM
chromatographic logD [9]: 3.7

SMILES: Cc1cc(-c2nnc(N[C@@H]3CCC[C@H](O)C3)o2)nc2c(C(C)(C)C)cc(OCC(F)(F)F)cc12
Ratio EC50 [3]: 300
EC50 (Hepatitis C virus [17]): 1.5 nM
EC50 (Hepatitis C virus [18]): 30 nM
EC50 (Hepatitis C virus [19]): 0.9 nM
EC50 (Hepatitis C virus [4]): 0.09 nM
CC50 [5]: 20900 nM
EC50 (Hepatitis C virus [6]): 5.5 nM
EC50 (Hepatitis C virus [7]): 96 nM
EC50 (Hepatitis C virus [8]): 0.32 nM
chromatographic logD [9]: 4

SMILES: Cc1cc(-c2nnc(NCC3OCCO3)o2)nc2c(C(F)(F)F)cc(OCC(F)(F)F)cc12
CC50 [5]: 26600 nM
EC50 (Hepatitis C virus [6]): 206 nM
EC50 (Hepatitis C virus [7]): 15600 nM
EC50 (Hepatitis C virus [8]): 5 nM
chromatographic logD [9]: 3.6

SMILES: Cc1cc(-c2nnc(NC3CCCC3)o2)nc2c(C(C)(C)C)cc(NCC(F)(F)F)cc12
CC50 [5]: 15800 nM
EC50 (Hepatitis C virus [6]): 5.2 nM
EC50 (Hepatitis C virus [7]): 525 nM
EC50 (Hepatitis C virus [8]): 0.15 nM
chromatographic logD [9]: 4.6
